Data: ChEMBL document CHEMBL4257459, “Synergistic antifungal effect of cyclized chalcone derivatives and fluconazole against Candida albicans” (2017)
≈ marks a conversion by molar mass, not a printed value.

What was measured:
Candida albicans [1] = test: Antifungal activity against fluconazole susceptible Candida albicans 0079gr by CLSI protocol based broth microdilution method; assay type: functional
Method in brief: (§1)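 Clinical isolates and control strain subcultured at least twice on TSA, 37 °C, 48 h. MICs by CLSI M27-A3 broth microdilution; compounds dissolved in DMSO to 2000 μg mL–1 stock. Fluconazole positive control, culture, media and DMSO vehicle controls in each run. Duplicate experiments; MIC in μg mL–1.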

Candida albicans [2] = test: Inhibition of ABC efflux pumps in fluconazole susceptible Candida albicans 004gr assessed as reduction in energy-dependent rhodamine 6G efflux in presence of 0.1 M glucose after 25 mins by fluorescence assay relative to control
Method in brief: (§2)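 Cells grown in TSB at 37 °C for 8 h, washed, resuspended in glucose-free PBS at 1 × 10^8 cells. De-energized 45 min with 5 mM deoxyglucose plus 5 mM dinitrophenol. […] Washed, sampled 5–25 min, then 0.1 M glucose added. Absorbance 527 nm, R6G from standard curve.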

Candida albicans [3] = test: Inhibition of ABC efflux pumps in fluconazole susceptible Candida albicans 003gr assessed as reduction in energy-dependent rhodamine 6G efflux in presence of 0.1 M glucose after 25 mins […] relative to control
Candida albicans [4] = test: Antifungal activity against fluconazole resistant Candida albicans A171 in presence of fluconazole by CLSI protocol based broth microdilution method; assay type: functional
Method in brief: (§3)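 Checkerboard-style combination with fluconazole at a 1 : 1 ratio, over concentrations 2–4 fold below each agent's MIC alone, by CLSI broth microdilution. Fractional inhibitory concentration index calculated and interpreted as synergy (<0.5), additive (0.5–1), indifferent or antagonistic.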

Candida albicans [5] = test: Antifungal activity against fluconazole susceptible Candida albicans 0072gr in presence of fluconazole by CLSI protocol based broth microdilution method; assay type: functional
Candida albicans [6] = test: Antifungal activity against fluconazole resistant Candida albicans 167-1 by CLSI protocol based broth microdilution method; assay type: functional
Method in brief: (§4)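 Broth microdilution per CLSI M27-A3 against clinical C. albicans isolates. Strains sub-cultured at least twice on Tryptone Soya Agar, 37 °C, 48 h. Compounds dissolved in DMSO at 2000 μg mL–1 stock. Fluconazole positive control, plus culture, media and vehicle controls. Run in duplicate; MIC in μg mL–1.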

Candida albicans [7] = test: Antifungal activity against fluconazole resistant Candida albicans 167-2 by CLSI protocol based broth microdilution method; assay type: functional; method in brief: as §4
Candida albicans [8] = test: Antifungal activity against fluconazole susceptible Candida albicans 004B1 in presence of fluconazole by CLSI protocol based broth microdilution method; assay type: functional
Candida albicans [9] = test: Inhibition of ABC efflux pumps in fluconazole susceptible Candida albicans 0079gr assessed as reduction in energy-dependent rhodamine 6G efflux in presence of 0.1 M glucose after 25 mins by fluorescence assay relative to control; method in brief: as §2
Candida albicans [10] = test: Antifungal activity against fluconazole susceptible Candida albicans 002B1 by CLSI protocol based broth microdilution method; assay type: functional; method in brief: as §1
Candida albicans [11] = test: Inhibition of ABC efflux pumps in fluconazole susceptible Candida albicans 004B1 assessed as reduction in energy-dependent rhodamine 6G efflux in presence of 0.1 M glucose after 25 mins by fluorescence assay relative to control; method in brief: as §2
Candida albicans [12] = test: Inhibition of ABC efflux pumps in fluconazole resistant Candida albicans 167-1 assessed as reduction in energy-dependent rhodamine 6G efflux in presence of 0.1 M glucose after 25 mins […] relative to control
Candida albicans [13] = test: Antifungal activity against Candida albicans ATCC 90028 in presence of fluconazole by CLSI protocol based broth microdilution method; assay type: functional
Candida albicans [14] = test: Antifungal activity against fluconazole resistant Candida albicans 167-1 in presence of fluconazole by CLSI protocol based broth microdilution method; assay type: functional; method in brief: as §3
Candida albicans [15] = test: Antifungal activity against fluconazole susceptible Candida albicans 003gr by CLSI protocol based broth microdilution method; assay type: functional; method in brief: as §1
Candida albicans [16] = test: Antifungal activity against fluconazole susceptible Candida albicans 002B1 in presence of fluconazole by CLSI protocol based broth microdilution method; assay type: functional
Candida albicans [17] = test: Antifungal activity against fluconazole resistant Candida albicans A171 by CLSI protocol based broth microdilution method; assay type: functional; method in brief: as §4
Candida albicans [18] = test: Antifungal activity against fluconazole susceptible Candida albicans 004B1 by CLSI protocol based broth microdilution method; assay type: functional; method in brief: as §1
Candida albicans [19] = test: Inhibition of ABC efflux pumps in fluconazole susceptible Candida albicans 002B1 assessed as reduction in energy-dependent rhodamine 6G efflux in presence of 0.1 M glucose after 25 mins […] relative to control
Candida albicans [20] = test: Inhibition of ABC efflux pumps in fluconazole resistant Candida albicans A171 assessed as reduction in energy-dependent rhodamine 6G efflux in presence of 0.1 M glucose after 25 mins by fluorescence assay relative to control; method in brief: as §2
Candida albicans [21] = test: Inhibition of ABC efflux pumps in fluconazole resistant Candida albicans 167-2 assessed as reduction in energy-dependent rhodamine 6G efflux in presence of 0.1 M glucose after 25 mins […] relative to control
Candida albicans [22] = test: Inhibition of ABC efflux pumps in fluconazole susceptible Candida albicans 0072gr assessed as reduction in energy-dependent rhodamine 6G efflux in presence of 0.1 M glucose after 25 mins […] relative to control
Candida albicans [23] = test: Inhibition of ergosterol biosynthesis in fluconazole resistant Candida albicans A171 at 0.5 to 1 times MIC relative to control; assay type: functional
Method in brief: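 Total sterols quantified by alcoholic KOH extraction in cells grown in 50 ml TSB with compounds at MIC and ½ MIC; untreated and 8 μg mL–1 fluconazole controls. Spectral scan; ergosterol content from A281.5 and A230 absorbances, dilution factor and pellet weight, correcting for 24(28) DHE.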

Candida albicans [24] = test: Antifungal activity against fluconazole susceptible Candida albicans 004gr in presence of fluconazole by CLSI protocol based broth microdilution method; assay type: functional
Candida albicans [25] = test: Antifungal activity against fluconazole susceptible Candida albicans 0079gr in presence of fluconazole by CLSI protocol based broth microdilution method; assay type: functional
Candida albicans [26] = test: Antifungal activity against fluconazole susceptible Candida albicans 0072gr by CLSI protocol based broth microdilution method; assay type: functional; method in brief: as §1
Candida albicans [27] = test: Antifungal activity against fluconazole susceptible Candida albicans 004gr by CLSI protocol based broth microdilution method; assay type: functional; method in brief: as §1
Candida albicans [28] = test: Inhibition of ergosterol biosynthesis in fluconazole susceptible Candida albicans ATCC 90028 at 0.5 to 1 times MIC relative to control; assay type: functional
Method in brief: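 ATCC90028 grown in 50 ml TSB with MIC and ½ MIC of compound; untreated and 8 μg mL–1 fluconazole controls. Sterols extracted by alcoholic KOH method and spectrophotometrically scanned; ergosterol % calculated from A281.5 and A230 (E values 290 and 518) with dilution factor, per pellet weight.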

Candida albicans [29] = test: Antifungal activity against fluconazole susceptible Candida albicans 003gr in presence of fluconazole by CLSI protocol based broth microdilution method; assay type: functional
Candida albicans [30] = test: Antifungal activity against Candida albicans ATCC 90028 by CLSI protocol based broth microdilution method; assay type: functional; method in brief: as §1
Candida albicans [31] = test: Antifungal activity against fluconazole resistant Candida albicans 167-2 in presence of fluconazole by CLSI protocol based broth microdilution method; assay type: functional; method in brief: as §3

Row | Compound | MIC (Candida albicans [1]) [µg/mL] | inhibition (Candida albicans [2]) [%] | inhibition (Candida albicans [3]) [%] | fractional inhibitory concentration index (FICI) (Candida albicans [4]) | fractional inhibitory concentration index (FICI) (Candida albicans [5]) | MIC (Candida albicans [6]) [µg/mL] | MIC (Candida albicans [7]) [µg/mL] | fractional inhibitory concentration index (FICI) (Candida albicans [8]) | inhibition (Candida albicans [9]) [%] | MIC (Candida albicans [10]) [µg/mL] | inhibition (Candida albicans [11]) [%] | inhibition (Candida albicans [12]) [%] | fractional inhibitory concentration index (FICI) (Candida albicans [13]) | fractional inhibitory concentration index (FICI) (Candida albicans [14]) | MIC (Candida albicans [15]) [µg/mL] | fractional inhibitory concentration index (FICI) (Candida albicans [16]) | MIC (Candida albicans [17]) [µg/mL] | MIC (Candida albicans [18]) [µg/mL] | inhibition (Candida albicans [19]) [%] | inhibition (Candida albicans [20]) [%] | further results
1 | c1ccc(-c2cc(-c3ccccc3)[nH]n2)cc1 | 16 to 62 (≈ 72.6 to 281 µM) | < 20 | < 20 | 0.625 - 1.5 | 0.63 - 2.5 | 62 to 125 (≈ 281 to 567 µM) | 62 to 125 (≈ 281 to 567 µM) | 0.63 - 2.5 | < 20 | 16 to 62 (≈ 72.6 to 281 µM) | < 20 | < 20 | 0.63 - 2.5 | 0.625 - 1.5 | 16 to 62 (≈ 72.6 to 281 µM) | 0.63 - 2.5 | 62 to 125 (≈ 281 to 567 µM) | 16 to 62 (≈ 72.6 to 281 µM) | < 20 | < 20 | inhibition (Candida albicans [21]): < 20%; inhibition (Candida albicans [22]): < 20%; inhibition (INH) (Candida albicans [23]): 49 - 94%; fractional inhibitory concentration index (FICI) (Candida albicans [24]): 0.63 - 2.5; fractional inhibitory concentration index (FICI) (Candida albicans [25]): 0.63 - 2.5; MIC (Candida albicans [26]): 16 to 62 µg/mL (≈ 72.6 to 281 µM); MIC (Candida albicans [27]): 16 to 62 µg/mL (≈ 72.6 to 281 µM); inhibition (INH) (Candida albicans [28]): 66 - 99%; fractional inhibitory concentration index (FICI) (Candida albicans [29]): 0.63 - 2.5; MIC (Candida albicans [30]): 16 to 62 µg/mL (≈ 72.6 to 281 µM); fractional inhibitory concentration index (FICI) (Candida albicans [31]): 0.625 - 1.5
2 | SC1=NC(c2ccccc2)=CC(c2ccccc2)N1 (configuration not stated) | 0.5 to 4 (≈ 1.88 to 15 µM) | < 20 | < 20 | 0.254 - 0.27 | 0.37 - 1.13 | 8 to 16 (≈ 30 to 60.1 µM) | 8 to 16 (≈ 30 to 60.1 µM) | 0.37 - 1.13 | < 20 | 0.5 to 4 (≈ 1.88 to 15 µM) | < 20 | < 20 | 0.37 - 1.13 | 0.254 - 0.27 | 0.5 to 4 (≈ 1.88 to 15 µM) | 0.37 - 1.13 | 8 to 16 (≈ 30 to 60.1 µM) | 0.5 to 4 (≈ 1.88 to 15 µM) | < 20 | < 20 | inhibition (Candida albicans [21]): < 20%; inhibition (Candida albicans [22]): < 20%; inhibition (INH) (Candida albicans [23]): 49 - 94%; fractional inhibitory concentration index (FICI) (Candida albicans [24]): 0.37 - 1.13; fractional inhibitory concentration index (FICI) (Candida albicans [25]): 0.37 - 1.13; MIC (Candida albicans [26]): 0.5 to 4 µg/mL (≈ 1.88 to 15 µM); MIC (Candida albicans [27]): 0.5 to 4 µg/mL (≈ 1.88 to 15 µM); inhibition (INH) (Candida albicans [28]): 66 - 99%; fractional inhibitory concentration index (FICI) (Candida albicans [29]): 0.37 - 1.13; MIC (Candida albicans [30]): 0.5 to 4 µg/mL (≈ 1.88 to 15 µM); fractional inhibitory concentration index (FICI) (Candida albicans [31]): 0.254 - 0.27
